Measured values: the M2OR odorant receptor database

Key:
Conditions in all cases: stereoisomer not certain
[1] = target: T1, UniProt Q7TR79
T1 sequence (whole entry): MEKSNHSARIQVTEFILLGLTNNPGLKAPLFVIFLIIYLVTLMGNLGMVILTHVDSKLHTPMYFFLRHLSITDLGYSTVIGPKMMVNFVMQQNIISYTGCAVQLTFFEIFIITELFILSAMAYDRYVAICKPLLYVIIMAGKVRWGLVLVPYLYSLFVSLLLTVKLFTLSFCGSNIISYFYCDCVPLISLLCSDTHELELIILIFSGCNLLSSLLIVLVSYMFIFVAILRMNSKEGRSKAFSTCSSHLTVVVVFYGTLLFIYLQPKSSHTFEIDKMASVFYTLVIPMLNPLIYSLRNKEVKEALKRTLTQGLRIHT
Procedure, shortened: (§1)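 Assay methods differ from source to source, frequently being transient luciferase assays in mammalian cell lines. For each receptor–molecule pair, the label responsive (active) applies when the original authors judged the measured signal statistically different from baseline, and non-responsive (inactive) applies otherwise.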

[2] = target: T2, UniProt Q7TRM0
T2 sequence (whole entry): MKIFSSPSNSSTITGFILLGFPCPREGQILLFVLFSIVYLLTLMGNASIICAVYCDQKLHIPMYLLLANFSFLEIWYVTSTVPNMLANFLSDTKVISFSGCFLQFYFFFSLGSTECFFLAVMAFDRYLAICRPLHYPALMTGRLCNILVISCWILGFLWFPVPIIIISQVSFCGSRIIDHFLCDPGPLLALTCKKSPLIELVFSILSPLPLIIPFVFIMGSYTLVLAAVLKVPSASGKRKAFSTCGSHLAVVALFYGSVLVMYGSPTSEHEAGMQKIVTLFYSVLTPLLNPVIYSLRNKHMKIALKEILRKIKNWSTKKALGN
Procedure, shortened: as §1

[3] = target: T3, UniProt Q7TRN9
T3 sequence (whole entry): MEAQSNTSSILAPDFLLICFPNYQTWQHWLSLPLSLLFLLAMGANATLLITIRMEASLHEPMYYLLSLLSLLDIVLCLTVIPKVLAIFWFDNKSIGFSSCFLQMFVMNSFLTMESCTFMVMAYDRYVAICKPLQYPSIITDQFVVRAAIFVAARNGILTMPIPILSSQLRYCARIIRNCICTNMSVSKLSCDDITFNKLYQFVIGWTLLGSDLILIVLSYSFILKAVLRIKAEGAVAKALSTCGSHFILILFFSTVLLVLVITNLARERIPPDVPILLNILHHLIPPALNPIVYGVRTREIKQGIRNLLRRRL
Procedure, shortened: as §1

[4] = target: T4, UniProt Q7TRR8
T4 sequence (whole entry): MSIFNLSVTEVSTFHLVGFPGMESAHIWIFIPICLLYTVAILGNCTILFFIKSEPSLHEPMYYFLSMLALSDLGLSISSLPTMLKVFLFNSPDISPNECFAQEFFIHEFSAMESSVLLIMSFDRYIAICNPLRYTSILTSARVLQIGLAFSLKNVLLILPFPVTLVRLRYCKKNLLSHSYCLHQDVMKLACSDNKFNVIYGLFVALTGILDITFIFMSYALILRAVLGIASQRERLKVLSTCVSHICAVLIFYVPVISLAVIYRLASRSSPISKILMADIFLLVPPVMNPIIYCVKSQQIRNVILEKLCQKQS
Procedure, shortened: as §1

[5] = target: T5, UniProt Q7TRX0
T5 sequence (whole entry): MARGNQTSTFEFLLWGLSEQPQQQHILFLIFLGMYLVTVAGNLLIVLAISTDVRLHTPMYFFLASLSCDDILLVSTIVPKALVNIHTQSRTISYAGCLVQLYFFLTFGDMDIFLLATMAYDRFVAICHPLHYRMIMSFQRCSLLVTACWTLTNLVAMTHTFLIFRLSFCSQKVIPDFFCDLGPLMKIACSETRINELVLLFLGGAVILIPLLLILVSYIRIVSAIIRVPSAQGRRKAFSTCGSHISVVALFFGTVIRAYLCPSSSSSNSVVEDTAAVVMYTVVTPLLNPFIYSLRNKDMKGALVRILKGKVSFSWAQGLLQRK
Procedure, shortened: as §1

[6] = target: T6, UniProt Q7TR71
T6 sequence (whole entry): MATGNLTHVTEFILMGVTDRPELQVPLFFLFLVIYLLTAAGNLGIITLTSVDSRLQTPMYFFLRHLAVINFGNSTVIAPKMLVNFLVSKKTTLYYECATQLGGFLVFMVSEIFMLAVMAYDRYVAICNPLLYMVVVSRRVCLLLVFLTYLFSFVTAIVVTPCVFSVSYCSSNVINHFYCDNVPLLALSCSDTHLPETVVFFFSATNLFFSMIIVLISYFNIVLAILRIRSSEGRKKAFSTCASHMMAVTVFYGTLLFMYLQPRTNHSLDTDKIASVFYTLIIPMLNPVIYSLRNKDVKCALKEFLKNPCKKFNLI
Procedure, shortened: as §1

[7] = target: T7, UniProt Q7TRA3
T7 sequence (whole entry): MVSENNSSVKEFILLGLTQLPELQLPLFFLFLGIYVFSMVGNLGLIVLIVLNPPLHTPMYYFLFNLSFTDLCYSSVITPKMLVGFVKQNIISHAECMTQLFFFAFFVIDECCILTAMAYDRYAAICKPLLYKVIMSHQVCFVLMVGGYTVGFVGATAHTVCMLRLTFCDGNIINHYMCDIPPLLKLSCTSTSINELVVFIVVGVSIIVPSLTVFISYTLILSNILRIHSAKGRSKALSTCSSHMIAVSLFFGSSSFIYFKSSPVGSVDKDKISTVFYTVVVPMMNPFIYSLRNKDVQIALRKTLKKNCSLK
Procedure, shortened: as §1

[8] = target: T8, UniProt Q7TRE4
T8 sequence (whole entry): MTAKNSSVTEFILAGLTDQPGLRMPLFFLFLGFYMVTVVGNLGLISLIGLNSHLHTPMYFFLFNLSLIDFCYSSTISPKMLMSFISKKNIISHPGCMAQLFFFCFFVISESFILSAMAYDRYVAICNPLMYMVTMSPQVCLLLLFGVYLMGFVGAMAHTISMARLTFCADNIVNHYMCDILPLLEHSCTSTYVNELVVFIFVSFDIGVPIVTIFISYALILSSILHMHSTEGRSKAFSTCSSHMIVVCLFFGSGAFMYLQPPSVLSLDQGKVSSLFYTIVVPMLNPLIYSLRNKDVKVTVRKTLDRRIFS
Procedure, shortened: as §1

[9] = target: T9, UniProt Q7TRW1
T9 sequence (whole entry): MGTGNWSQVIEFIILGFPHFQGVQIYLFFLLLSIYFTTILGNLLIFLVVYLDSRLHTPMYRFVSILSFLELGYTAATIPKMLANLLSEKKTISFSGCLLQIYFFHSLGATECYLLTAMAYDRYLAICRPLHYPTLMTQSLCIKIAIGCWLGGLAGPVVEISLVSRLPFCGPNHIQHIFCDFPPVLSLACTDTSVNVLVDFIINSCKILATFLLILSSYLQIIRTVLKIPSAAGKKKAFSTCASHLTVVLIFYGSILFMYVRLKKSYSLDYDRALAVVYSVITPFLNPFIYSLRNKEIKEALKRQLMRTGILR
Procedure, shortened: as §1

[10] = target: T10, UniProt Q8VEU7
T10 sequence (whole entry): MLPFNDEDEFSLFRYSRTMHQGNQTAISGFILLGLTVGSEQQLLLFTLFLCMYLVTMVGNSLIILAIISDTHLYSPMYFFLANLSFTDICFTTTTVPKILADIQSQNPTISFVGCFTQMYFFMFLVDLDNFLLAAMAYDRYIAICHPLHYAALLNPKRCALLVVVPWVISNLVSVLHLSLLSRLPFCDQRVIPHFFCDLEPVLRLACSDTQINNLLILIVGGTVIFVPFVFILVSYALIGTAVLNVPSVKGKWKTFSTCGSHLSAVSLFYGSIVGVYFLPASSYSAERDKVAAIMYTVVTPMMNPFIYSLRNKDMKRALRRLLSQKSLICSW
Procedure, shortened: as §1

[11] = target: T11, UniProt Q8VF05
T11 sequence (whole entry): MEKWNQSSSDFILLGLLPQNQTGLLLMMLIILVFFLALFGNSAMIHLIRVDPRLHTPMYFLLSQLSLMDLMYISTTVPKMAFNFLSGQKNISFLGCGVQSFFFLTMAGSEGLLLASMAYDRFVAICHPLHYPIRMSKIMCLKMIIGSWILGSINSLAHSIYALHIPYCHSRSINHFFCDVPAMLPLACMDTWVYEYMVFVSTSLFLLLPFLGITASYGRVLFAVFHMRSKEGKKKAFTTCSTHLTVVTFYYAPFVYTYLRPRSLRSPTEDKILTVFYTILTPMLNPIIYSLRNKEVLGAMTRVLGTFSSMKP
Procedure, shortened: as §1

O=C(O)CCCCCBr
odorant receptor agonist call [1]: inactive
odorant receptor agonist call [2]: inactive
odorant receptor agonist call [3]: inactive
odorant receptor agonist call [4]: inactive
odorant receptor agonist call [5]: inactive

O=C([O-])CCCCCCC(=O)[O-].[H+].[H+]
odorant receptor agonist call [1]: inactive
odorant receptor agonist call [2]: inactive
odorant receptor agonist call [3]: inactive
odorant receptor agonist call [4]: inactive
odorant receptor agonist call [5]: inactive

CCCCCCCCCC(=O)[O-].[H+]
odorant receptor agonist call [6]: inactive
odorant receptor agonist call [1]: inactive
odorant receptor agonist call [7]: inactive
odorant receptor agonist call [8]: inactive
odorant receptor agonist call [9]: inactive
odorant receptor agonist call [5]: inactive
odorant receptor agonist call [10]: inactive
odorant receptor agonist call [11]: inactive

O=C1Cc2ccccc2O1
odorant receptor agonist call [6]: inactive
odorant receptor agonist call [1]: inactive
odorant receptor agonist call [7]: inactive
odorant receptor agonist call [8]: inactive
odorant receptor agonist call [9]: inactive
odorant receptor agonist call [5]: inactive
odorant receptor agonist call [10]: inactive
odorant receptor agonist call [11]: inactive

C=CC(C)=CCC=C(C)CCC=C(C)C
odorant receptor agonist call [1]: inactive
odorant receptor agonist call [5]: inactive

CCCCCCCCC=CC=O
odorant receptor agonist call [1]: inactive
odorant receptor agonist call [5]: inactive

CCCCCO
odorant receptor agonist call [6]: inactive
odorant receptor agonist call [7]: inactive
odorant receptor agonist call [8]: inactive
odorant receptor agonist call [3]: inactive
odorant receptor agonist call [4]: inactive
odorant receptor agonist call [9]: inactive
odorant receptor agonist call [10]: inactive
odorant receptor agonist call [11]: inactive

CCCCCC(C=O)=Cc1ccccc1
odorant receptor agonist call [1]: inactive
odorant receptor agonist call [5]: inactive

CCC=CCCC=CC=O
odorant receptor agonist call [1]: inactive
odorant receptor agonist call [5]: inactive

CCCCCCCCCCOC(C)=O
odorant receptor agonist call [1]: inactive
odorant receptor agonist call [5]: inactive

O=C([O-])CCCCCCCC(=O)[O-].[H+].[H+]
odorant receptor agonist call [1]: inactive
odorant receptor agonist call [2]: inactive
odorant receptor agonist call [3]: inactive
odorant receptor agonist call [4]: inactive
odorant receptor agonist call [5]: inactive

C=C(C)C1CC=C(C)CC1 (stereo unspecified)
odorant receptor agonist call [1]: inactive
odorant receptor agonist call [5]: inactive

CCCCCCCCCC=CC=O
odorant receptor agonist call [1]: inactive
odorant receptor agonist call [5]: inactive

CCCC(C)=O
odorant receptor agonist call [6]: inactive
odorant receptor agonist call [7]: inactive
odorant receptor agonist call [8]: inactive
odorant receptor agonist call [9]: inactive
odorant receptor agonist call [10]: inactive
odorant receptor agonist call [11]: active

COc1ccccc1
odorant receptor agonist call [1]: inactive
odorant receptor agonist call [5]: inactive
